# Assay results collected from several papers.
# Lines come from different studies, so protocols differ.
# Organism: Mycolicibacterium smegmatis
# Observed: microbial growth
Structure (SMILES),technique,strain,tested at,time,measurement,value
CCCc1ccc(-c2c[nH]c(N)n2)cc1,,ATCC700084 MC^2155,,48 h,MIC,200 µM
Cc1nc2sc3ccccc3n2c1C(=O)N1CCN(Cc2cn(-c3cccc([N+](=O)[O-])c3)nn2)CC1,,,,72 h,IC50,44.1 µM
CC(C)=CCC/C(C)=C/CNCCNC1C2CC3CC(C2)CC1C3 (stereo not drawn),,,,48 h,IC50,2.5 µM
CC(C)=CCC/C(C)=C/C(=O)O,,,,48 h,IC50,> 500 µM
O=C(O)CCCCCC1NC(=O)CS1 (racemic),,MC^2155,,,MIC90,10 µM
O=C(N[C@H](CO)[C@H](O)c1ccc([N+](=O)[O-])cc1)C(Cl)Cl,,ATCC14468,,,MIC90,125 µg/mL
NC1C2CC3CC(C2)CC1C3 (stereo not drawn),,,,48 h,IC50,> 500 µM
NNC(=O)c1ccncc1,resazurin,MC^2155,,24 h,MIC,5 µg/mL
Cc1nc2sc3ccccc3n2c1C(=O)N1CCN(CCn2cc(-c3ccc(C(C)(C)C)cc3)nn2)CC1,,,,72 h,IC50,34.6 µM
Cc1cc(N)c2ccccc2[n+]1CCCCCCCCCC[n+]1c(C)cc(N)c2ccccc21,disc diffusion,,50 µg/disc,,inhibition zone,18 mm
Cc1nc2sc3ccccc3n2c1C(=O)N1CCN(Cc2cn(-c3ccc([N+](=O)[O-])cc3)nn2)CC1,,,,72 h,IC50,> 128 µM
CCCCOc1ccc(-c2c[nH]c(N)n2)cc1,,ATCC700084 MC^2155,,48 h,MIC,> 200 µM
